According to ChEMBL document CHEMBL2177027, “Exploring the directionality of 5-substitutions in a new series of 5-alkylaminopyrazolo[4,3-e]1,2,4-triazolo[1,5-c]pyrimidine as a strategy to design novel human a(3) adenosine receptor antagonists” (J Med Chem, 2012):

Experiments:
[1] = target: Adenosine receptors; A1 & A3 (Homo sapiens) (UniProt P30542+P0DMS8); test: Selectivity ratio of Ki for human adenosine A1 receptor expressed in CHO cell membrane to Ki for human adenosine A3 receptor expressed in CHO cell membrane; type: cell-based
Adenosine receptor A3 = target: T1, Adenosine receptor A3 (Homo sapiens, UniProt P0DMS8); test: Displacement of [3H]NECA from human adenosine A3 receptor expressed in CHO cell membrane; type: cell membranes
T1 sequence (P0DMS8 whole entry): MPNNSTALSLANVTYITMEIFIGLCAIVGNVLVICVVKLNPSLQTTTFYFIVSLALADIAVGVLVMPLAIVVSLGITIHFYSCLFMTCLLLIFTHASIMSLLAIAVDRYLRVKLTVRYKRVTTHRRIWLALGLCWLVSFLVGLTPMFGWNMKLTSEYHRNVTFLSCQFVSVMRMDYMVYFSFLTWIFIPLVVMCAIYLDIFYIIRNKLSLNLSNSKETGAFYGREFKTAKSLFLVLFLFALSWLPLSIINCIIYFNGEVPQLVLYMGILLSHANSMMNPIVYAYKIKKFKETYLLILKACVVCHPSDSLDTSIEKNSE
Procedure, shortened: (§1)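 CHO cells stably transfected with the human receptor subtype. Membranes were prepared by a 1000g spin to clear fragments and nuclei, then pelleted from the supernatant at 100 000g. Pellet was resuspended in the respective binding buffer, frozen in liquid nitrogen and stored until radioligand competition binding.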

[2] = Selectivity ratio of Ki for human adenosine A2A receptor expressed in CHO cell membrane to Ki for human adenosine A3 receptor expressed in CHO cell membrane; type: cell-based
[3] = Selectivity ratio of Ki for human adenosine A1 receptor expressed in CHO cell membrane to Ki for human adenosine A2A receptor expressed in CHO cell membrane; type: cell-based
Adenosine receptor A2a = Adenosine receptor A2a (Homo sapiens, UniProt P29274); test: Displacement of [3H]NECA from human adenosine A2A receptor expressed in CHO cell membrane; type: cell membranes; procedure, shortened: as §1
Adenosine receptor A2b = target: T2, Adenosine receptor A2b (Homo sapiens, UniProt P29275); test: Antagonist activity at human adenosine A2B receptor expressed in CHO cells assessed as NECA-induced adenylate cyclase activity; type: functional, cell-based
T2 sequence (P29275 whole entry): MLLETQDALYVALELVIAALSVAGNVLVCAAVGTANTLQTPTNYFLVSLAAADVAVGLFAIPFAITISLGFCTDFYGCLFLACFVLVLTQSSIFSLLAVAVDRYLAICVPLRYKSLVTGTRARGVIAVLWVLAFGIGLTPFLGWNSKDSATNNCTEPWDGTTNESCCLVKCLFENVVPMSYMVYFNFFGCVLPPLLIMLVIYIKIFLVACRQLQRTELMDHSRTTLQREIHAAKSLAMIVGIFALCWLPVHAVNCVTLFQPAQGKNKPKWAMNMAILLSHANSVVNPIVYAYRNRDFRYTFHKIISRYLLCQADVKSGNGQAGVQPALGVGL
Procedure, shortened: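 Membranes from stably transfected CHO cells made with a single high-speed spin of the homogenate. Incubated 20 min with about 150 000 cpm [α-³²P]ATP in mixture lacking EDTA and NaCl. IC50 taken from concentration-dependent inhibition of NECA-stimulated adenylyl cyclase using Hill equation.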

Adenosine receptor A1 = target: T3, Adenosine receptor A1 (Homo sapiens, UniProt P30542); test: Displacement of [3H]CCPA from human adenosine A1 receptor expressed in CHO cell membrane; type: cell membranes; procedure, shortened: as §1
T3 sequence (P30542 whole entry): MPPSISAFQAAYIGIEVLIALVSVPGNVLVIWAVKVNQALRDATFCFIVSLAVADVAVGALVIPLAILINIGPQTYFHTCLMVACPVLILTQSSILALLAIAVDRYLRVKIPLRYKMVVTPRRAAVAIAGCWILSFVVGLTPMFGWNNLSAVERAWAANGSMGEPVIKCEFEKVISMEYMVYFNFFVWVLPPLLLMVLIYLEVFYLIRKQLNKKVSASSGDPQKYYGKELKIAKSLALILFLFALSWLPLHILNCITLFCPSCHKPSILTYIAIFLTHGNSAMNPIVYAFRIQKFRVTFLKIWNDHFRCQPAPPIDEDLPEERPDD

Adenosine receptor A2a, sequence (P29274 whole entry): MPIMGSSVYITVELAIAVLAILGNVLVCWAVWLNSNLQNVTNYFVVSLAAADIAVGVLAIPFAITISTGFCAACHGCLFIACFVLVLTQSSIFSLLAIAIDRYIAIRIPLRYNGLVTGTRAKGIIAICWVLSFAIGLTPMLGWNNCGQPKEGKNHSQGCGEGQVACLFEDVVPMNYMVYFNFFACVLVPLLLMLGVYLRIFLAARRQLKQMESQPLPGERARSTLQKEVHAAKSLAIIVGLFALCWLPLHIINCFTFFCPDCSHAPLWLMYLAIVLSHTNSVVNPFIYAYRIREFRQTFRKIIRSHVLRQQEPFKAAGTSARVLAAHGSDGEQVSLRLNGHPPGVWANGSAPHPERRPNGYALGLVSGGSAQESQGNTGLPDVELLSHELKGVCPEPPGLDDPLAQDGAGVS

Ratio Ki [1] | Ki (Adenosine receptor A3) [nM] | Ki (Adenosine receptor A2a) [nM] | Ki (Adenosine receptor A2b) [nM] | Ki (Adenosine receptor A1) [nM] | Compound | Ratio Ki [2] | Ratio Ki [3]
3.86 | 136 | 124 | > 10000 | 525 | Cn1cc2c(nc(NCCCCCO)n3nc(-c4ccco4)nc23)n1 | 0.91 | 4.23
12.1 | 394 | 1030 | > 10000 | 4760 | CN(C)c1nc2nn(C)cc2c2nc(-c3ccco3)nn12 | 2.61 | 4.62
1.05 | 356 | 136 | > 3000 | 375 | CC(O)CNc1nc2nn(C)cc2c2nc(-c3ccco3)nn12 (stereo not drawn) | 0.38 | 2.76
28.8 | 8.62 | 446 | 7660 | 248 | CCCCCC(C)Nc1nc2nn(C)cc2c2nc(-c3ccco3)nn12 (stereo not drawn) | 51.7 | 0.56
4.04 | 824 | 7490 | > 10000 | 3330 | CCCCCN(CCCCC)c1nc2nn(C)cc2c2nc(-c3ccco3)nn12 | 9.09 | 0.44
13.6 | 44.4 | 208 | 2160 | 604 | CCNc1nc2nn(C)cc2c2nc(-c3ccco3)nn12 | 4.68 | 2.9
28.9 | 36.7 | 1380 | > 10000 | 1060 | CCCCN(C)c1nc2nn(C)cc2c2nc(-c3ccco3)nn12 | 37.6 | 0.77
0.88 | 241 | 155 | 9300 | 212 | Cn1cc2c(nc(NCCCO)n3nc(-c4ccco4)nc23)n1 | 0.64 | 1.37
32.9 | 14.6 | 168 | 3980 | 481 | CCCCCNc1nc2nn(C)cc2c2nc(-c3ccco3)nn12 | 11.5 | 2.86
2.1 | 309 | 157 | 7470 | 649 | Cn1cc2c(nc(NCCO)n3nc(-c4ccco4)nc23)n1 | 0.51 | 4.13
11 | 1360 | 6430 | > 10000 | 15000 | CCN(CCO)c1nc2nn(C)cc2c2nc(-c3ccco3)nn12 | 4.73 | 2.33
42.6 | 182 | 6120 | > 10000 | 7750 | CCOc1nc2nn(C)cc2c2nc(-c3ccco3)nn12 | 33.6 | 1.27
158 | 3.82 | 512 | > 10000 | 605 | CCCCC(CC)CNc1nc2nn(C)cc2c2nc(-c3ccco3)nn12 (stereo not drawn) | 134 | 1.18
15.1 | 96.3 | 798 | > 10000 | 1450 | CCN(CC)c1nc2nn(C)cc2c2nc(-c3ccco3)nn12 | 8.29 | 1.82
3.48 | 62.9 | 207 | > 10000 | 219 | CCC(CO)Nc1nc2nn(C)cc2c2nc(-c3ccco3)nn12 (stereo not drawn) | 3.29 | 1.06

Continued, compound first:

Compound | Ratio Ki [1] | Ki (Adenosine receptor A3) [nM] | Ki (Adenosine receptor A2a) [nM] | Ki (Adenosine receptor A2b) [nM] | Ki (Adenosine receptor A1) [nM] | Ratio Ki [2] | Ratio Ki [3]
Cn1cc2c(nc(NCC3CCCCC3)n3nc(-c4ccco4)nc23)n1 | 17 | 47.3 | 814 | 9650 | 802 | 17.2 | 0.98
Cn1cc2c(nc(NC3CCCC3)n3nc(-c4ccco4)nc23)n1 | 10.4 | 7.68 | 130 | 2650 | 80.1 | 16.9 | 0.62
Cn1cc2c(nc(NC3CC3)n3nc(-c4ccco4)nc23)n1 | 3 | 69.3 | 113 | 1750 | 208 | 1.63 | 1.84
Cn1cc2c(nc(NCCCCCCO)n3nc(-c4ccco4)nc23)n1 | 3.1 | 156 | 109 | > 10000 | 483 | 0.7 | 4.43
Cn1cc2c(nc(NC3CCCCCC3)n3nc(-c4ccco4)nc23)n1 | 14.5 | 15.4 | 336 | 6590 | 223 | 21.8 | 0.66
C[C@@H](Nc1nc2nn(C)cc2c2nc(-c3ccco3)nn12)c1ccccc1 | 255 | 3.71 | 38.2 | 12200 | 945 | 10.3 | 24.7
Cn1cc2c(nc(NC(c3ccccc3)c3ccccc3)n3nc(-c4ccco4)nc23)n1 | 204 | 0.83 | 900 | > 10000 | 169 | 1080 | 0.19
Cn1cc2c(nc(NC3CCC3)n3nc(-c4ccco4)nc23)n1 | 9.6 | 17.6 | 83.9 | 1110 | 169 | 4.77 | 2.01
C[C@H](Nc1nc2nn(C)cc2c2nc(-c3ccco3)nn12)c1ccccc1 | 1130 | 0.3 | 55.2 | 5290 | 338 | 184 | 6.12
COc1ccc(CCNc2nc3nn(C)cc3c3nc(-c4ccco4)nn23)cc1OC | 42 | 37.6 | 92.5 | 3880 | 1580 | 2.46 | 17.1
Cn1cc2c(nc(NCc3ccc(-c4ccccc4)cc3)n3nc(-c4ccco4)nc23)n1 | 93.6 | 187 | 593 | > 10000 | 17500 | 3.17 | 29.5
Cn1cc2c(nc(NCc3ccc(C(F)(F)F)cc3)n3nc(-c4ccco4)nc23)n1 | 82.5 | 14.9 | 245 | > 3000 | 1230 | 16.4 | 5.02
Cn1cc2c(nc(NC3CCCCC3)n3nc(-c4ccco4)nc23)n1 | 19.4 | 8.57 | 233 | 6320 | 166 | 27.2 | 0.71
CN1CCN(c2nc3nn(C)cc3c3nc(-c4ccco4)nn23)CC1 | 11.4 | 1330 | 7690 | > 10000 | 15200 | 5.78 | 1.98
